Experimental data published in ChEMBL document CHEMBL4346672, “Antimicrobial and KPC/AmpC inhibitory activity of functionalized benzosiloxaboroles” (Eur J Med Chem, 2019).
In brackets after ≈: the same amount, converted by molar mass. Activity calls are given as the source filed them. The calls are words filed in the database; no cut-off is given here.

Experiments:
Staphylococcus aureus [1] = assay: Antibacterial activity against Staphylococcus aureus ATCC 6538P assessed as diameter of zone inhibition measured after 18 hrs by CLSI disc diffusion method; assay type: functional
In short: (§1)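 Disc diffusion on Mueller-Hinton II agar. Compounds dissolved in DMSO. Strains stored at -80 °C and subcultured twice on tryptic soy agar before testing. Inhibition zones read after 35 °C, 18 h.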

Serratia marcescens = assay: Antibacterial activity against Serratia marcescens ATCC 13880 measured after 18 hrs by CLSI broth dilution method; assay type: functional; details: ATCC 13880, 18 h
In short: (§2)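 Broth MIC in Mueller-Hinton II broth following CLSI, compounds dissolved in DMSO. Strains subcultured twice on tryptic soy agar before testing. Growth read after 35 °C, 18 h.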

[2] = Dissociation constant, pKa1 of compound in 0.1 M NaOH by potentiometric analysis; assay type: physicochemical
Candida albicans [3] = assay: Antifungal activity against Candida albicans ATCC 90028 assessed as decrease in fungal cell growth at 0.78 to 12.5 mg/L incubated for 24 hrs by CLSI broth dilution method; assay type: functional; details: ATCC 90028, 24 h
In short: (§3)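 Yeast broth dilution in RPMI 1640 with 2% glucose, compounds in DMSO. Yeasts pre-grown on Sabouraud dextrose agar. Growth read after 35 °C, 24 h.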

Candida parapsilosis = assay: Antifungal activity against Candida parapsilosis ATCC 22019 assessed as decrease in fungal cell growth at 0.78 to 12.5 mg/L incubated for 24 hrs by CLSI broth dilution method; assay type: functional; details: Lodderomyces parapsilosis, ATCC 22019, 24 h; in short: as §3
Candida tropicalis = assay: Antifungal activity against Candida tropicalis IBA 171 assessed as decrease in fungal cell growth at 0.78 to 12.5 mg/L incubated for 24 hrs by CLSI broth dilution method; assay type: functional; details: IBA 171, 24 h; in short: as §3
Pichia kudriavzevii [4] = assay: Antifungal activity against Candida krusei ATCC 6258 assessed as decrease in fungal cell growth at 0.78 to 12.5 mg/L incubated for 24 hrs by CLSI broth dilution method; assay type: functional; details: ATCC 6258, 24 h; in short: as §3
Candida albicans [5] = assay: Antifungal activity against Candida albicans ATCC 90028 assessed as diameter of zone inhibition incubated for 24 hrs by CLSI disc diffusion method; assay type: functional
In short: (§4)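 Yeast disc diffusion on Mueller-Hinton agar supplemented with 2% glucose and 0.5 mg/L methylene blue. Compounds in DMSO. Yeasts subcultured on Sabouraud dextrose agar before testing. Zones read after 35 °C, 24 h.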

[6] = test system: Meyerozyma guilliermondii; assay: Antifungal activity against Candida guilliermondii IBA 155 assessed as diameter of zone inhibition incubated for 24 hrs by CLSI disc diffusion method; assay type: functional; in short: as §4
Pichia kudriavzevii [7] = assay: Antifungal activity against Candida krusei ATCC 6258 assessed as diameter of zone inhibition incubated for 24 hrs by CLSI disc diffusion method; assay type: functional; in short: as §4
Saccharomyces cerevisiae = assay: Antifungal activity against Saccharomyces cerevisiae ATCC 9763 diameter of zone inhibition incubated for 24 hrs by CLSI disc diffusion method; assay type: functional
In short: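 Disc-diffusion run on Mueller-Hinton II agar with 2% glucose and 0.5 mg/L methylene blue, using compounds in DMSO. Yeast was precultured on Sabouraud dextrose agar (24–48 h, 30 °C). Zones read after 24 h at 35 °C.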

Staphylococcus aureus [8] = assay: Antibacterial activity against Staphylococcus aureus ATCC 6538P measured after 18 hrs by CLSI broth dilution method; assay type: functional; in short: as §2
Enterococcus faecium [9] = assay: Antibacterial activity against Enterococcus faecium ATCC 6057 measured after 18 hrs by CLSI broth dilution method; assay type: functional; details: ATCC 6057, 18 h; in short: as §2
Enterococcus faecalis = assay: Antibacterial activity against Enterococcus faecalis ATCC 29212 assessed as diameter of zone inhibition measured after 18 hrs by CLSI disc diffusion method; assay type: functional; in short: as §1
Enterococcus faecium [10] = assay: Antibacterial activity against Enterococcus faecium ATCC 6057 assessed as diameter of zone inhibition measured after 18 hrs by CLSI disc diffusion method; assay type: functional; in short: as §1
Bacillus subtilis = assay: Antibacterial activity against Bacillus subtilis ATCC 6633 assessed as diameter of zone inhibition measured after 18 hrs by CLSI disc diffusion method; assay type: functional; in short: as §1
Escherichia coli [11] = assay: Antibacterial activity against Escherichia coli ATCC 25922 measured after 18 hrs by CLSI broth dilution method; assay type: functional; details: ATCC 25922, 18 h; in short: as §2
Proteus mirabilis [12] = assay: Antibacterial activity against Proteus mirabilis ATCC 12453 measured after 18 hrs by CLSI broth dilution method; assay type: functional; details: ATCC 12453, 18 h; in short: as §2
Enterobacter cloacae [13] = assay: Antibacterial activity against Enterobacter cloacae DSM 6234 measured after 18 hrs by CLSI broth dilution method; assay type: functional; details: DSM 6234, 18 h; in short: as §2
[14] = test system: Bordetella bronchiseptica; assay: Antibacterial activity against Bordetella bronchiseptica ATCC 4617 measured after 18 hrs by CLSI broth dilution method; assay type: functional; details: ATCC 4617, 18 h; in short: as §2
Acinetobacter baumannii [15] = assay: Antibacterial activity against Acinetobacter baumannii ATCC 19606 measured after 18 hrs by CLSI broth dilution method; assay type: functional; details: ATCC 19606, 18 h; in short: as §2
[16] = test system: Stenotrophomonas maltophilia; assay: Antibacterial activity against Stenotrophomonas maltophilia ATCC 13637 measured after 18 hrs by CLSI broth dilution method; assay type: functional; details: ATCC 13637, 18 h; in short: as §2
Escherichia coli [17] = assay: Antibacterial activity against Escherichia coli ATCC 25922 assessed as diameter of zone inhibition measured after 18 hrs by CLSI disc diffusion method; assay type: functional; in short: as §1
Proteus mirabilis [18] = assay: Antibacterial activity against Proteus mirabilis ATCC 12453 assessed as diameter of zone inhibition measured after 18 hrs by CLSI disc diffusion method; assay type: functional; in short: as §1
Enterobacter cloacae [19] = assay: Antibacterial activity against Enterobacter cloacae DSM 6234 assessed as diameter of zone inhibition measured after 18 hrs by CLSI disc diffusion method; assay type: functional; in short: as §1
Pseudomonas aeruginosa [20] = assay: Antibacterial activity against Pseudomonas aeruginosa ATCC 27853 assessed as diameter of zone inhibition measured after 18 hrs by CLSI disc diffusion method; assay type: functional, organism-based; in short: as §1
Acinetobacter baumannii [21] = assay: Antibacterial activity against Acinetobacter baumannii ATCC 19606 assessed as diameter of zone inhibition measured after 18 hrs by CLSI disc diffusion method; assay type: functional; in short: as §1
[22] = test system: Stenotrophomonas maltophilia; assay: Antibacterial activity against Stenotrophomonas maltophilia ATCC 13637 assessed as diameter of zone inhibition measured after 18 hrs by CLSI disc diffusion method; assay type: functional; in short: as §1
Burkholderia cepacia = assay: Antibacterial activity against Burkholderia cepacia ATCC 25416 assessed as diameter of zone inhibition measured after 18 hrs by CLSI disc diffusion method; assay type: functional; in short: as §1
[23] = test system: Bordetella bronchiseptica; assay: Antibacterial activity against Bordetella bronchiseptica ATCC 4617 assessed as diameter of zone inhibition measured after 18 hrs by CLSI disc diffusion method; assay type: functional; in short: as §1
Enterobacter cloacae [24] = assay: Antibacterial activity against Enterobacter cloacae DSM 6234 assessed as fold reduction of MIC in presence of efflux pump inhibitor PAbetaN incubated for 18 hrs by broth microdilution method; assay type: functional
In short: (§5)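 MICs determined with and without PAβN at 50 mg/L in Mueller-Hinton broth containing 1 mM MgSO₄. 2-fold serial dilutions per CLSI. Fold change taken from the paired MICs after 35 °C, 18 h.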

Pseudomonas aeruginosa [25] = assay: Antibacterial activity against Pseudomonas aeruginosa ATCC 27853 assessed as fold reduction of MIC in presence of efflux pump inhibitor PAbetaN incubated for 18 hrs microdilution method; assay type: functional; in short: as §5
[26] = test system: Stenotrophomonas maltophilia; assay: Antibacterial activity against Stenotrophomonas maltophilia ATCC 13637 assessed as fold reduction of MIC in presence of efflux pump inhibitor PAbetaN incubated for 18 hrs by broth microdilution method; assay type: functional; in short: as §5

| MIC (Serratia marcescens) [mg/L] | pKa [2] | MIC (Candida albicans [3]) [mg/L] | MIC (Candida parapsilosis) [mg/L] | MIC (Candida tropicalis) [mg/L] | MIC (Pichia kudriavzevii [4]) [mg/L] | MIC (Staphylococcus aureus [8]) [mg/L] | MIC (Enterococcus faecium [9]) [mg/L] | MIC (Escherichia coli [11]) [mg/L] | MIC (Proteus mirabilis [12]) [mg/L] | MIC (Enterobacter cloacae [13]) [mg/L] | MIC [14] [mg/L] | Compound | diameter of the inhibition zone (DIZ) (Staphylococcus aureus [1]) [mm] | diameter of the inhibition zone (DIZ) (Candida albicans [5]) | diameter of the inhibition zone (DIZ) [6] | diameter of the inhibition zone (DIZ) (Pichia kudriavzevii [7]) | diameter of the inhibition zone (DIZ) (Saccharomyces cerevisiae) | diameter of the inhibition zone (DIZ) (Enterococcus faecalis) | diameter of the inhibition zone (DIZ) (Enterococcus faecium [10]) | diameter of the inhibition zone (DIZ) (Bacillus subtilis) [mm] | also measured |
| --- | --- | --- | --- | --- | --- | --- | --- | --- | --- | --- | --- | --- | --- | --- | --- | --- | --- | --- | --- | --- | --- |
| > 400 | 6.6 | 400 (≈ 1670 µM) | 100 (≈ 417 µM) | 400 (≈ 1670 µM) | 50 (≈ 208 µM) | 50 (≈ 208 µM) | 200 (≈ 834 µM) | > 400 | > 400 | > 400 | > 400 | C[Si]1(C)OB(O)c2cc(B(O)O)cc(F)c21 | 18 | inactive | inactive | inactive | inactive | 12 mm | 11 mm | 22 | MIC (Acinetobacter baumannii [15]): > 400 mg/L; MIC [16]: > 400 mg/L; diameter of the inhibition zone (DIZ) (Escherichia coli [17]): inactive; diameter of the inhibition zone (DIZ) (Proteus mirabilis [18]): inactive; diameter of the inhibition zone (DIZ) (Enterobacter cloacae [19]): inactive; diameter of the inhibition zone (DIZ) (Pseudomonas aeruginosa [20]): inactive; diameter of the inhibition zone (DIZ) (Acinetobacter baumannii [21]): inactive; diameter of the inhibition zone (DIZ) [22]: inactive; diameter of the inhibition zone (DIZ) (Burkholderia cepacia): inactive; diameter of the inhibition zone (DIZ) [23]: inactive; fold change (FC) (Enterobacter cloacae [24]): 32; fold change (FC) (Pseudomonas aeruginosa [25]): 2; fold change (FC) [26]: 16 |
| > 400 | 4.9 | > 400 | 25 (≈ 103 µM) | 100 (≈ 413 µM) | 25 (≈ 103 µM) | 200 (≈ 826 µM) | 50 (≈ 207 µM) | > 400 | > 400 | > 400 | > 400 | C[Si]1(C)OB(O)c2cc(F)c(C=O)c(F)c21 | 21 | inactive | inactive | inactive | inactive | inactive | inactive | 14 | MIC (Acinetobacter baumannii [15]): > 400 mg/L; MIC [16]: > 400 mg/L; diameter of the inhibition zone (DIZ) (Escherichia coli [17]): inactive; diameter of the inhibition zone (DIZ) (Proteus mirabilis [18]): inactive; diameter of the inhibition zone (DIZ) (Enterobacter cloacae [19]): inactive; diameter of the inhibition zone (DIZ) (Pseudomonas aeruginosa [20]): inactive; diameter of the inhibition zone (DIZ) (Acinetobacter baumannii [21]): inactive; diameter of the inhibition zone (DIZ) [22]: 11 mm; diameter of the inhibition zone (DIZ) (Burkholderia cepacia): inactive; diameter of the inhibition zone (DIZ) [23]: inactive; fold change (FC) (Enterobacter cloacae [24]): 16; fold change (FC) (Pseudomonas aeruginosa [25]): 8; fold change (FC) [26]: 8 |
| > 400 | 6.6 | 50 (≈ 203 µM) | 100 (≈ 406 µM) | 25 (≈ 102 µM) | 200 (≈ 813 µM) | 50 (≈ 203 µM) | 25 (≈ 102 µM) | > 400 | > 400 | > 400 | 400 (≈ 1630 µM) | C[Si]1(C)OB(O)c2ccc(C(F)(F)F)cc21 | 20 | 14 mm | 16 mm | 13 mm | 15 mm | 12 mm | 14 mm | 47 | MIC (Acinetobacter baumannii [15]): 400 mg/L (≈ 1630 µM); MIC [16]: 400 mg/L (≈ 1630 µM); diameter of the inhibition zone (DIZ) (Escherichia coli [17]): inactive; diameter of the inhibition zone (DIZ) (Proteus mirabilis [18]): inactive; diameter of the inhibition zone (DIZ) (Enterobacter cloacae [19]): inactive; diameter of the inhibition zone (DIZ) (Pseudomonas aeruginosa [20]): inactive; diameter of the inhibition zone (DIZ) (Acinetobacter baumannii [21]): 13 mm; diameter of the inhibition zone (DIZ) [22]: 14 mm; diameter of the inhibition zone (DIZ) (Burkholderia cepacia): inactive; diameter of the inhibition zone (DIZ) [23]: inactive; fold change (FC) (Enterobacter cloacae [24]): 16; fold change (FC) (Pseudomonas aeruginosa [25]): 8; fold change (FC) [26]: 16 |
